ChEMBL document CHEMBL1268967, “Synthesis and biological evaluation of furoxan-based nitric oxide-releasing derivatives of glycyrrhetinic acid as anti-hepatocellular carcinoma agents” (Bioorg Med Chem Lett, 2010)
pIC50: −log10 of the molar value. Active and inactive are the calls of the source. The rule behind the calls is not given here.

How the values were obtained:
[1] = Antiproliferative activity against human L02 cells at 10 uM after 24 hrs by MTT assay; assay type: cell-based; conditions: for Activity: l02, 24 h, 10 µM; for inhibition at 24 h, 10 µM: L02 cells
Procedure, shortened: (§1)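 Cells cultured in DMEM with 10% heat-inactivated fetal calf serum at 37 °C, 5% CO2, plated overnight and then exposed to 10 µM compound for 24 h. MTT was added for the last 4 h, formazan dissolved in DMSO and read at 570 nm. Values are mean % cytotoxicity ± SD from three separate experiments.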

[2] = tested on: Bel-7402; assay: Antiproliferative activity against human Bel7402 cells at 10 uM after 24 hrs by MTT assay; assay type: functional; conditions: for inhibition of growth at 10 µM: Bel-7402, 24 h, read-out: GI; procedure, shortened: as §1
[3] = tested on: HepG2; assay: Antiproliferative activity against human HepG2 cells after 24 hrs by MTT assay; assay type: functional, cell-based; conditions: HepG2, 24 h
Procedure, shortened: (§2)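 Cells grown in DMEM with 10% heat-inactivated fetal calf serum at 37 °C, 5% CO2; 3 × 10^5 cells/well plated overnight, then exposed in triplicate to a range of concentrations for 24 h. MTT (5 mg/mL) was added for the final 4 h, formazan dissolved in DMSO, absorbance at 570 nm. IC50 is the mean of dose–response curves from at least three independent experiments.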

[4] = tested on: Bel-7402; assay: Antiproliferative activity against human Bel7402 cells after 24 hrs by MTT assay; assay type: functional, cell-based; conditions: Bel-7402, 24 h; procedure, shortened: as §2
[5] = tested on: HepG2; assay: Induction of nitric oxide release in human HepG2 cells at 100 uM […] by Griess assay; assay type: functional, cell-based
[6] = tested on: Bel-7402; assay: Induction of nitric oxide release in human Bel7402 cells at 100 uM […] by Griess assay; assay type: functional, cell-based
[7] = Toxicity in human L02 cells assessed as induction of nitric oxide release at 100 uM […] by Griess assay; assay type: cell-based; conditions: l02, 100 µM
[8] = tested on: Bel-7402; assay: Induction of nitric oxide release in human Bel7402 cells at 5 uM for 24 hrs pretreated with hemoglobin for 1 hr by Griess assay; assay type: functional, cell-based
Procedure, shortened: (§3)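 BEL-7402 cells in 24-well plates were pretreated in triplicate with hemoglobin (0, 1, 5, 10 or 20 µM) for 1 h, then given compound at 5 or 10 µM for 24 h. NO in the cells was measured by Griess assay and reported as mean concentration for each condition.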

[9] = tested on: Bel-7402; assay: Antiproliferative activity against human Bel7402 cells at 5 uM for 24 hrs pretreated with hemoglobin for 1 hr by MTT assay; assay type: functional, cell-based
Procedure, shortened: (§4)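 BEL-7402 cells in 24-well plates were pretreated in triplicate with hemoglobin (0, 1, 5, 10 or 20 µM) for 1 h as an NO scavenger. Compound was then added at 5 or 10 µM for 24 h and cytotoxicity read by MTT. Data are mean % cytotoxicity for each condition.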

[10] = tested on: Bel-7402; assay: Induction of nitric oxide release in human Bel7402 cells at 10 uM for 24 hrs pretreated with hemoglobin for 1 hr by Griess assay; assay type: functional, cell-based; procedure, shortened: as §3
[11] = tested on: Bel-7402; assay: Antiproliferative activity against human Bel7402 cells at 10 uM for 24 hrs pretreated with hemoglobin for 1 hr by MTT assay; assay type: functional, cell-based; procedure, shortened: as §4

SMILES | pIC50 [3] | pIC50 [4] | other results
O=S(=O)(c1ccccc1)c1c(OCC#CCO)no[n+]1[O-] | – | – | Activity [1]: Toxic; growth inhibition (GI) [2]: Active
COC(=O)[C@@]1(C)CC[C@]2(C)CC[C@]3(C)C(=CC(=O)[C@@H]4[C@@]5(C)CC[C@H](OC(=O)CCC(=O)OCCOCCOc6no[n+]([O-])c6S(=O)(=O)c6ccccc6)C(C)(C)[C@@H]5CC[C@]43C)[C@@H]2C1 | 4.80 | 4.70 | –
COc1cccc2c1C(=O)c1c(O)c3c(c(O)c1C2=O)C[C@@](O)(C(=O)CO)C[C@@H]3O[C@H]1C[C@H](N)[C@H](O)[C@H](C)O1 [DOXORUBICIN] | 5.69 | 6.05 | –
COC(=O)[C@@]1(C)CC[C@]2(C)CC[C@]3(C)C(=CC(=O)[C@@H]4[C@@]5(C)CC[C@H](OC(=O)CCC(=O)NCCOc6no[n+]([O-])c6S(=O)(=O)c6ccccc6)C(C)(C)[C@@H]5CC[C@]43C)[C@@H]2C1 | 5.54 | 5.53 | –
CC1(C)[C@@H](O)CC[C@]2(C)[C@H]3C(=O)C=C4[C@@H]5C[C@@](C)(C(=O)NCC(=O)OCCOCCOc6no[n+]([O-])c6S(=O)(=O)c6ccccc6)CC[C@]5(C)CC[C@@]4(C)[C@]3(C)CC[C@@H]12 | 5.29 | 5.42 | –
O=S(=O)(c1ccccc1)c1c(OCCCO)no[n+]1[O-] | – | – | Activity [1]: Toxic; growth inhibition (GI) [2]: Active
CC(=O)O[C@H]1CC[C@]2(C)[C@H]3C(=O)C=C4[C@@H]5C[C@@](C)(C(=O)OCCCOc6no[n+]([O-])c6S(=O)(=O)c6ccccc6)CC[C@]5(C)CC[C@@]4(C)[C@]3(C)CC[C@H]2C1(C)C | 4.94 | 4.81 | –
CC(=O)O[C@H]1CC[C@]2(C)[C@H]3C(=O)C=C4[C@@H]5C[C@@](C)(C(=O)NCC(=O)OCCOCCOc6no[n+]([O-])c6S(=O)(=O)c6ccccc6)CC[C@]5(C)CC[C@@]4(C)[C@]3(C)CC[C@H]2C1(C)C | 5.19 | 5.02 | –
CC1(C)[C@@H](O)CC[C@]2(C)[C@H]3C(=O)C=C4[C@@H]5C[C@@](C)(C(=O)NCCOc6no[n+]([O-])c6S(=O)(=O)c6ccccc6)CC[C@]5(C)CC[C@@]4(C)[C@]3(C)CC[C@@H]12 | 5.13 | 5.61 | –
O=S(=O)(c1ccccc1)c1c(OC/C=C/CO)no[n+]1[O-] | – | – | Activity [1]: Toxic; growth inhibition (GI) [2]: Active
CC(=O)O[C@H]1CC[C@]2(C)[C@H]3C(=O)C=C4[C@@H]5C[C@@](C)(C(=O)OCCOCCOc6no[n+]([O-])c6S(=O)(=O)c6ccccc6)CC[C@]5(C)CC[C@@]4(C)[C@]3(C)CC[C@H]2C1(C)C | 4.50 | 4.67 | –
CC(=O)O[C@H]1CC[C@]2(C)[C@H]3C(=O)C=C4[C@@H]5C[C@@](C)(C(=O)NCCOc6no[n+]([O-])c6S(=O)(=O)c6ccccc6)CC[C@]5(C)CC[C@@]4(C)[C@]3(C)CC[C@H]2C1(C)C | 4.62 | 4.85 | –
CC1(C)[C@@H](O)CC[C@]2(C)[C@H]3C(=O)C=C4[C@@H]5C[C@@](C)(C(=O)O)CC[C@]5(C)CC[C@@]4(C)[C@]3(C)CC[C@@H]12 [ENOXOLONE] | < 4.30 | < 4.30 | –
COC(=O)[C@@]1(C)CC[C@]2(C)CC[C@]3(C)C(=CC(=O)[C@@H]4[C@@]5(C)CC[C@H](OC(=O)CCC(=O)OCCCCOc6no[n+]([O-])c6S(=O)(=O)c6ccccc6)C(C)(C)[C@@H]5CC[C@]43C)[C@@H]2C1 | 4.44 | 5.09 | –
COC(=O)[C@@]1(C)CC[C@]2(C)CC[C@]3(C)C(=CC(=O)[C@@H]4[C@@]5(C)CC[C@H](OC(=O)CCC(=O)OCCCOc6no[n+]([O-])c6S(=O)(=O)c6ccccc6)C(C)(C)[C@@H]5CC[C@]43C)[C@@H]2C1 | 4.87 | 5.04 | –
CC1(C)[C@@H](O)CC[C@]2(C)[C@H]3C(=O)C=C4[C@@H]5C[C@@](C)(C(=O)NCC(=O)OCC#CCOc6no[n+]([O-])c6S(=O)(=O)c6ccccc6)CC[C@]5(C)CC[C@@]4(C)[C@]3(C)CC[C@@H]12 | 5.47 | 6.08 | inhibition at 24 h, 10 µM [1]: < 18%; inhibition of growth at 10 µM [2]: > 83.5%; Activity [5]: Active; Activity [6]: Active; Activity [7]: Non-toxic
O=S(=O)(c1ccccc1)c1c(OCCCCO)no[n+]1[O-] | – | – | Activity [1]: Toxic; growth inhibition (GI) [2]: Active
CC(O)CCOc1no[n+]([O-])c1S(=O)(=O)c1ccccc1 (centres undefined) | – | – | Activity [1]: Toxic; growth inhibition (GI) [2]: Active
COC(=O)[C@@]1(C)CC[C@]2(C)CC[C@]3(C)C(=CC(=O)[C@@H]4[C@@]5(C)CC[C@H](OC(=O)CCC(=O)OCC#CCOc6no[n+]([O-])c6S(=O)(=O)c6ccccc6)C(C)(C)[C@@H]5CC[C@]43C)[C@@H]2C1 | 4.94 | 4.87 | –
CC(=O)O[C@H]1CC[C@]2(C)[C@H]3C(=O)C=C4[C@@H]5C[C@@](C)(C(=O)OCC#CCOc6no[n+]([O-])c6S(=O)(=O)c6ccccc6)CC[C@]5(C)CC[C@@]4(C)[C@]3(C)CC[C@H]2C1(C)C | 5.12 | 4.83 | –
COC(=O)[C@@]1(C)CC[C@]2(C)CC[C@]3(C)C(=CC(=O)[C@@H]4[C@@]5(C)CC[C@H](OC(=O)CCC(=O)OCCOc6no[n+]([O-])c6S(=O)(=O)c6ccccc6)C(C)(C)[C@@H]5CC[C@]43C)[C@@H]2C1 | 4.74 | 5.11 | –
CC(=O)O[C@H]1CC[C@]2(C)[C@H]3C(=O)C=C4[C@@H]5C[C@@](C)(C(=O)OCCOc6no[n+]([O-])c6S(=O)(=O)c6ccccc6)CC[C@]5(C)CC[C@@]4(C)[C@]3(C)CC[C@H]2C1(C)C | 4.83 | 5.42 | –
CC1(C)[C@@H](O)CC[C@]2(C)[C@H]3C(=O)C=C4[C@@H]5C[C@@](C)(C(=O)NCC(=O)OCCOc6no[n+]([O-])c6S(=O)(=O)c6ccccc6)CC[C@]5(C)CC[C@@]4(C)[C@]3(C)CC[C@@H]12 | 5.04 | 5.86 | –
CC1(C)[C@@H](O)CC[C@]2(C)[C@H]3C(=O)C=C4[C@@H]5C[C@@](C)(C(=O)NCC(=O)OCCCOc6no[n+]([O-])c6S(=O)(=O)c6ccccc6)CC[C@]5(C)CC[C@@]4(C)[C@]3(C)CC[C@@H]12 | 5.42 | 6.37 | inhibition at 24 h, 10 µM [1]: < 18%; inhibition of growth at 10 µM [2]: > 83.5%; Activity [5]: Active; Activity [6]: Active; Activity [7]: Non-toxic
CC1(C)[C@@H](O)CC[C@]2(C)[C@H]3C(=O)C=C4[C@@H]5C[C@@](C)(C(=O)NCC(=O)OCCCCOc6no[n+]([O-])c6S(=O)(=O)c6ccccc6)CC[C@]5(C)CC[C@@]4(C)[C@]3(C)CC[C@@H]12 | 5.17 | 6.60 | inhibition at 24 h, 10 µM [1]: < 18%; inhibition of growth at 10 µM [2]: > 83.5%; Activity [5]: Active; Activity [6]: Active; Activity [7]: Non-toxic; growth inhibition (GI) [8]: inactive; Activity [9]: inactive; growth inhibition (GI) [10]: inactive; Activity [11]: inactive
